Source: PubChem BioAssay (Johns Hopkins Ion Channel Center)
MrgX1 antag: antagonists of human MrgX1 receptor; Q96LB2; MRGX1-HEK293 calcium flux, Fluo-4, BAM8-22 antagonism; active compounds read low; B-score at 10 µM; 310,000 compounds, 1.3% hits;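 active = calcium-response B-score plate-corrected more than 3 library SD below zero, starting fluorescence within 5 deviations, no agonist response on first addition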;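 also: peak minus trough fluorescence over baseline after final BAM8-22 challenge near maximal dose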
Target sequence (Q96LB2 whole entry, looked up): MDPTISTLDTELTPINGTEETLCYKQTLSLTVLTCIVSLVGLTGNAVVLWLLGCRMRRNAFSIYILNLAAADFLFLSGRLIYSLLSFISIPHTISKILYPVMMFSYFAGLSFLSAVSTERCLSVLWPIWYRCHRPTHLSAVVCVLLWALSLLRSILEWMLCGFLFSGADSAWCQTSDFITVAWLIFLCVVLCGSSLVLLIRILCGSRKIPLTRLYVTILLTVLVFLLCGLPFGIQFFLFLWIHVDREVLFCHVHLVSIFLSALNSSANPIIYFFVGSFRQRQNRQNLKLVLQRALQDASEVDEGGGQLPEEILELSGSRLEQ
Kir21 block: inhibitors of mouse Kir2.1 inward-rectifier potassium channel; HEK293-Kir2.1, FluxOR thallium flux fluorescence; active compounds read low; P35561; 310,000 compounds, 0.85% hits; B-score at 10 µM;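 active = fluorescence ratio B-score at or below minus 3 SD of library scores, with starting-brightness B-score within 2 SD, cut at about -4.2 in these data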;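 also: channel flux triggered by added potassium and thallium sulfate stimulus; B-score of peak minus minimum fluorescence over baseline after thallium stimulus; more negative B-score means stronger Kir2.1 block with less thallium influx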
RGS4 act: potentiators or activators of RGS4. AID 463111. HEK293 M3R/inducible RGS4, carbachol calcium flux Fluo4; active compounds read low. 310,000 compounds, 0.92% hits. B-score at 10 µM;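 active = B-score of the integrated calcium signal more than 4 SD below the library mean, with starting fluorescence not abnormally high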;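 also: negative B-score means reduced calcium response which marks RGS4 activation or potentiation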
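Assay system: Inducible-RGS4 HEK293 cells carrying M3 receptor | Schedule: Compound preincubation 20 min at room temperature before agonist | Signal: Kinetic calcium fluorescence imaging with Fluo4-AM dye, 2 µM | Read-out basis: B score from integrated fluorescence ratio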
RGS4 inh: inhibitors of human RGS4. 310,000 compounds, 0.45% hits. P49798. B-score at 10 µM. HEK293 M3R/RGS4 inducible, Fluo-4 calcium flux; active compounds read high; triggered by carbachol at its EC20;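 active = B-score, a plate-corrected calcium signal, over three deviations above library mean, with baseline fluorescence within five deviations of library mean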;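 also: RGS4 expression induced by doxycycline in cells with stable M3 receptor; B-score is computed from the integrated fluorescence ratio over baseline after carbachol; higher B-score means a larger calcium signal and so more RGS4 inhibition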
Target sequence (P49798 whole entry, looked up): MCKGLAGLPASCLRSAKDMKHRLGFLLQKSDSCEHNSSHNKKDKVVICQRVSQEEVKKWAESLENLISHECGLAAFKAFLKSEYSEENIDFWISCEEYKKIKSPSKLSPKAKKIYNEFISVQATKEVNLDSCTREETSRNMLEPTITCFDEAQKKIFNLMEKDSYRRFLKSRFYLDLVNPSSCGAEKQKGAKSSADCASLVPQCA
MrgX1 ag: human MrgX1 receptor agonism, primary screen | Q96LB2 | MrgX1-HEK293 cells, Fluo-4 calcium fluorescence, agonist mode; active compounds read high | B-score at 10 µM | 310,000 compounds, 0.44% hits;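 active = calcium response B-score plate-corrected fluorescence ratio at least 3 library SD, with starting fluorescence B-score inside 5 SD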
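Material: HEK293 cells stably expressing human MrgX1 receptor | Quantity: 15,000 cells per well | Times: Cells plated overnight, dye loaded 0.5 h 37 °C, 0.5 h room temperature | Measured by: Kinetic Fluo-4 NW fluorescence of intracellular calcium | Control set: Positive and negative controls per plate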
MrgX1 allo act: human MrgX1 positive allosteric modulation, primary screen | Q96LB2 | MrgX1-HEK293, Fluo-4 calcium flux, FDSS; active compounds read high | B-score at 10 µM | 310,000 compounds, 0.63% hits | AID 588675;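 active = plate-corrected calcium response at least 3 library SD above typical, normal starting fluorescence, not activating the receptor alone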;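 also: compound read alongside a low EC10 to EC30 dose of BAM8-22 agonist; peak minus trough fluorescence over baseline measured at the second addition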
A number is an active result; 0 = inactive; - = not tested or not shown. Hits are enriched below; roughly 4.1% of the tested compounds scored in any of these assays.

SMILES | MrgX1 antag | Kir21 block | RGS4 act | RGS4 inh | MrgX1 ag | MrgX1 allo act
O=[N+]([O-])c1cccc(N(CC2CO2)S(=O)(=O)c2ccccc2)c1 (centres undefined) | 0 | -4.7 | 0 | 0 | 0 | 0
COc1cc(OC)cc(C(=O)NNC(=O)NC2CCCCC2)c1 | -7 | 0 | 0 | 0 | 0 | 0
O=C(O)Cc1sc(N/N=C\c2ccccc2)nc1-c1ccccc1 | -6.2 | 0 | 0 | 0 | 0 | 0
COc1ccccc1C(CCNCc1ccccc1)c1ccc(OC(C)C)cc1 (centres undefined) | 0 | -6.3 | 0 | 0 | 0 | 0
CCO/C([O-])=N/c1sn[n+](C)c1C | -5.27 | 0 | 0 | 0 | 0 | 0
COc1ccc(C(=O)N/N=C(/C)c2cccc(NC(=O)c3ccncc3)c2)cc1OC | 0 | 0 | -7 | 0 | 0 | 0
CCOC(=O)/C=c1\s/c(=C\c2ccccc2C)c(=O)n1CC(=O)NCc1ccc2c(c1)OCO2 | 0 | 0 | 0 | 0 | 0 | 0
COc1cc(C)c(CN2CCC(n3nccc3NC(=O)C3CCOC3)CC2)cc1C (centres undefined) | 0 | 0 | 0 | 0 | 0 | 0
C=CCN(CC=C)C(=S)NC(=O)/C=C/c1ccc(OC)cc1 | 0 | 0 | 0 | 0 | 0 | 8.9
COC(=O)c1ccccc1NC(=O)CN1CCN(C23CC4CC(CC(C4)C2)C3)CC1 | 0 | 0 | -8 | 0 | 0 | 0
CCC(c1nnnn1C(C)(C)C)N(Cc1ccco1)Cc1cc2cccc(C)c2[nH]c1=O (centres undefined) | 0 | 0 | 0 | 0 | 0 | 0
CCOc1cc(/C=C2/C(=O)ON=C2C)ccc1O | 0 | 0 | 0 | 0 | 33 | 0
CSCCOC(=O)C1=C(C)NC(=O)CC1c1ccccc1Cl (centres undefined) | 0 | -5.53 | 0 | 0 | 0 | 0
C=CCC(O)(CCN1CCCCC1)c1ccccc1 (centres undefined) | 0 | 0 | 0 | 0 | 0 | 0
CCN(C/C=C/c1ccccc1OC)Cc1ccccc1 | 0 | -4.8 | 0 | 0 | 0 | 0
COc1cc(/C=C2\C(=N)N3N=C(S(C)(=O)=O)SC3=NC2=O)ccc1OCCOc1ccc(C)cc1 | 0 | 0 | -7.2 | 0 | 0 | 0
OCCNCc1cc(Br)ccc1OCc1ccc(Cl)cc1 | 0 | -5 | 0 | 0 | 0 | 0
O=C(N/N=C/c1cccc([N+](=O)[O-])c1)c1cc2c(ccc3ccccc32)o1 | 0 | 0 | 0 | 0 | 0 | 0
CCn1c(Cc2cccs2)nnc1SCC(=O)Nc1ccc(OC)c(OC)c1 | -4.7 | 0 | 0 | 0 | 0 | 0
COc1ccc(OC)c(S(=O)(=O)N2CCC(C(=O)NC3CCCC3)CC2)c1 | 0 | 0 | 0 | 0 | 0 | 0
COc1ccc(N(C(=O)C(C)C)S(=O)(=O)c2ccc(Cl)cc2)cc1 | 0 | 0 | 0 | 0 | 0 | 0
CC(C)(C)c1csc(NC(=O)c2ccccc2O)n1 | 0 | 0 | 0 | 0 | 0 | 0
Cc1cc(C(=O)N/N=C/c2cccs2)no1 | 0 | 0 | 0 | 0 | 27.9 | 0
Cc1cc(C)c(S(=O)(=O)NCCn2c(C)cc3ccccc32)c(C)c1 | 0 | 0 | 0 | 0 | 0 | 0
Brc1ccc(OCc2ccccc2)c(CNCc2ccncc2)c1 | 0 | -5.3 | 0 | 0 | 0 | 0
SMILES | MrgX1 antag | Kir21 block | RGS4 act | RGS4 inh | MrgX1 ag | MrgX1 allo act
O=C(CCS(=O)(=O)c1cccc2nonc12)N1CC(=O)N(CCc2ccccc2)C(=O)C1 | 0 | 0 | 0 | 0 | 0 | 0
Cc1ccc(S(=O)(=O)Nc2cc(Cl)c(O)cc2C)cc1 | 0 | -5.58 | 0 | 0 | 0 | 0
CCOC(=O)NC(=S)Nc1ccc(C(C)(C)C)cc1Br | 0 | 0 | 0 | 0 | 0 | 0
CCc1ccc(NC(=S)NCc2cccnc2)cc1 | 0 | 0 | 0 | 0 | 0 | 0
O=C(CCCNS(=O)(=O)c1cccc2nsnc12)N1CCCCC1 | 0 | 0 | 0 | 0 | 0 | 0
CN1CC=C2C(C#N)=C(N)C(C#N)(C#N)C(Cc3ccccc3)C2C1 (centres undefined) | 0 | 0 | 0 | 0 | 36 | 0
CN(C)CCNC(=O)/C(=C/c1ccc(-c2cccc(Cl)c2)o1)NC(=O)c1ccccc1 | 0 | -4.6 | 0 | 0 | 0 | 0
O=C(NC1CCCN(Cc2ccccc2F)C1)C1CCC1 (centres undefined) | 0 | 0 | 0 | 0 | 0 | 0
